The values that follow come from publication PMC5598389 (Toxicology Reports, 2015).

“And” between values parts separate entries of the source, which are not always exact repeats. Identical values can stand only once. “Also recorded” adds a separate entry of the source. Counter-ions that a name gives are not always drawn. Like-named read-outs stand apart in the source and are kept apart here.

Data set [1] concerns the target CYP2C19 (Homo sapiens, UniProt P33261). The note with it: 10 μM, spectrofluorimetric substrates; ref Arthur, unpublished results; cited from earlier work.
For data set [2] the following is noted: 28-day and 22-week rat and 28-day dog studies; cited from earlier work.
A short description of data set [3]: Pharmacokinetics of S2227 and M179 hydrochloride in mice. The format is in vivo, male CD-1 mice. The note with it: for AUC(0-t): male, CD-1, mouse, plasma, po. The gist of the method: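 Two groups of 28 male Crl:CD-1(ICR) mice were gavaged with a 1% methylcellulose suspension of either parent (30 mg/kg) or the equimolar secondary amine hydrochloride (20 mg/kg). Blood was taken by cardiac puncture from 4 mice/group/time point at about 15 and 30 min and 1, 2, 4, 8 and 24 h. Plasma levels of parent and metabolites gave Cmax and AUClast.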

For data set [4], the system named is bone marrow polychromatic erythrocytes. Nature of the data set: In vivo micronucleus assay, bone marrow PCEs. The arrangement: species or system CD-1 mice. To be noted: for Mortality: dose range finding. The gist of the method: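 Crl:CD-1(ICR) mice were gavaged for three consecutive days in 1% methylcellulose at 10 mL/kg. Dose-range phases used 3/sex/group: parent at 500–2000 mg/kg, amine salt at 125–2000 mg/kg/day. Definitive phases used 6/sex (parent) or 5/sex (amine), with MMS 40 mg/kg/day as positive control. Micronuclei were scored in 2000 bone marrow PCEs per animal, and the PCE/total erythrocyte ratio was used for cytotoxicity.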

For data set [5], the system named is S. typhimurium strains TA98, TA100, TA1535, TA1537 and E. coli strain WP2 uvrA. Nature of the data set: Bacterial reverse mutation test. It counts as cell-based. To be noted: 50-5000 μg/plate, initial and confirmatory plate incorporation, ±S9. The method, boiled down:
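OECD 471 design, run with and without Aroclor 1254-induced male Sprague-Dawley rat liver S9 (9000 × g fraction). The parent compound was tested by plate incorporation and pre-incubation at 63–1000 µg/plate. The secondary amine hydrolysis product (hydrochloride) was tested by plate incorporation only, in an initial toxicity-mutation phase and a confirmatory phase, at nominal 50–5000 µg/plate. Positive and vehicle controls ran concurrently.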

The nature of data set [6]: Pharmacokinetics after single iv or oral S2227 in dogs. The format is in vivo, beagle dogs. The note with it: for AUC0-last ratio M179/S2227 / AUC0-last/dose: Dog (M); for AUC(0-t) / Cmax / Tmax / half-life: male, beagle, dog; for AUC(0-t) / Cmax / Tmax / half-life / AUC0-last/dose: plasma.
In data set [7] the test system is liver cells. Nature of the data set: In vivo alkaline comet assay, liver. The arrangement: species or system CD-1 mice. The note with it: males: 125, 250, 500 mg/kg bw; females: 250, 500, 1000 mg/kg bw (oral). The gist of the method: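 Run on the same Crl:CD-1(ICR) mice as the micronucleus study, 5/sex/group. Animals received the salt of the secondary amine hydrolysis product by oral gavage for three consecutive days, with 1% methylcellulose as vehicle control. Liver cells were analysed by alkaline single-cell gel electrophoresis, scoring % tail DNA and counting "clouds" (hedgehogs) against vehicle controls.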

Data set [8] in a line: In vitro metabolism in liver microsomes. The format is in vitro ADME, Gottingen pig. To be noted: Pig (10 min), positive ionization. A general note: Microsomes from liver hold many membrane-bound enzymes, among them those of drug oxidation.
The nature of data set [9]: In vitro metabolism in liver microsomes. It counts as in vitro ADME, Sprague-Dawley rat. To be noted: Rat (20 min), positive ionization.
A short description of data set [10]: In vitro metabolism in liver microsomes. To be noted: Human (60 min), positive ionization. It counts as in vitro ADME.
Data set [11] has as its system human peripheral blood lymphocytes (HPBL). Nature of the data set: In vitro chromosome aberration test.
The nature of data set [12]: Pharmacokinetics after single iv or oral S2227 in rats. It counts as in vivo, Sprague-Dawley rats. The note with it: for AUC(0-t) / Cmax / Tmax / half-life: Sprague-Dawley, rat; for AUC(0-t) / Cmax / Tmax / half-life / AUC0-last/dose: plasma. The method, boiled down: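 IV dosing: 4 male and 4 female Sprague-Dawley rats given a 1 mg/kg bolus in PEG 400, with blood sampled at about 0, 2, 5, 10 and 30 min and 1, 2, 4 and 8 h. Oral dosing: 4/sex/group gavaged at 10, 30 or 100 mg/kg in 1% methylcellulose, with blood sampled at about 0, 15 and 30 min and 1, 2, 4, 8 and 24 h. Plasma was assayed for parent and metabolites.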

A short description of data set [13]: In vitro metabolism in liver microsomes. The note with it: Dog (60 min), positive ionization. The format is in vitro ADME.
For data set [14] the following is noted: ref Chi, unpublished results, cited from earlier work.

CYP2C19, sequence (P33261 whole entry): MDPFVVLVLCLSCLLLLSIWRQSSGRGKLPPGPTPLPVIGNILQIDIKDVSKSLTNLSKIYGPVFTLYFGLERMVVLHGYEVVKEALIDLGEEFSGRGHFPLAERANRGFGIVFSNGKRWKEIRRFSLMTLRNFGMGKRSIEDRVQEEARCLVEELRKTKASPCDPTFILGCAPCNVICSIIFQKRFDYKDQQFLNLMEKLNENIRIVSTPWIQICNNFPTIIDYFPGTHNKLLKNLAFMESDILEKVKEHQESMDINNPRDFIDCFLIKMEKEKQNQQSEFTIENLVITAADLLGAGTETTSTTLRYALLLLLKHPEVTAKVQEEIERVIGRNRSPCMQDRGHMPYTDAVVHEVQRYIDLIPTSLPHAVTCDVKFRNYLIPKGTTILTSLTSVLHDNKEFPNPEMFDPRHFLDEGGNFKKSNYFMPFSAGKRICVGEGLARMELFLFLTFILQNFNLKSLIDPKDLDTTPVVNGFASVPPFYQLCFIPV

Consider `CCNC(=O)C1CC(C)CCC1C(C)C` (centres unmarked) [FEMA 3455, N-ethyl-p-menthane-3-carboxamide], for which the “% inhibition of CYP2C19” value in data set [1] is on record as 74%. The NOEL in data set [2] was 8 mg/kg/day.
Regarding `c1csc(CNc2cc[nH]n2)c1` [M179 hydrochloride salt, N-(2-thienylmethyl)-1H-pyrazol-3-amine], the “fold higher exposure of M179 in plasma than after an equimolar dose of S2227” value in data set [3] (oral, mice) stood at 158 fold. Also, the Mortality in data set [4] (females, 2000 mg/kg) is recorded as 3/3; in data set [4] (males, 1000 mg/kg/day), 2/3; in data set [4] (males, 2000 mg/kg) it was 3/3.
The AUC(0-t) is the area under the concentration-time curve up to a stated or last time point. Lower therefore signals low exposure. In general, Cmax refers to the peak of the concentration-time curve. What is called Tmax is the time at which the peak concentration occurs. In general, half-life refers to how long it takes for the measured level to halve. Consider `c1csc(CNc2cc[nH]n2)c1` [M179, N-(2-thienylmethyl)-1H-pyrazol-3-amine], for which the AUC(0-t) in [3] (20 mg/kg) is 4370 ng·h/mL; in data set [3] (30 mg/kg), 27.6 ng·h/mL; in [6] (iv, 1 mg/kg), 6.63 ± 0.9 ng·h/mL; in data set [6] (po, 10 mg/kg), 22.2 ± 8.78 ng·h/mL; in [6] (po, 30 mg/kg), 31 ± 15.4 ng·h/mL; in [6] (po, 100 mg/kg), 171 ± 144 ng·h/mL. Besides, the AUC(0-t) in data set [12] (female, iv, 1 mg/kg) was 12.6 ± 5.02 ng·h/mL; in [12] (female, po, 10 mg/kg), 384 ± 267 ng·h/mL; in data set [12] (female, po, 30 mg/kg), 2510 ± 1700 ng·h/mL; in data set [12] (female, po, 100 mg/kg), 5980 ± 745 ng·h/mL; in data set [12] (male, iv, 1 mg/kg), 8.78 ± 1.97 ng·h/mL; in [12] (male, po, 10 mg/kg), 254 ± 102 ng·h/mL. Besides, the AUC(0-t) in [12] (male, po, 30 mg/kg) was found to be 614 ± 201 ng·h/mL; in data set [12] (male, po, 100 mg/kg), 3500 ± 813 ng·h/mL. The “Micronucleus formation (in vivo)” value in data set [4] (males: 125, 250, 500 mg/kg bw, females: 250, 500, 1000 mg/kg bw (oral)) is “did not induce micronuclei; also recorded: Negative”. Moreover, the “Reverse mutation (in vitro)” value in [5] is given as “not mutagenic; also recorded: Negative”. In addition, the “AUC0-last ratio M179/S2227” value is 0.007 in [6] (S2227 iv 1.0 mg/kg); 0.187 in [6] (S2227 oral gavage 10 mg/kg); 0.139 in data set [6] (S2227 oral gavage 30 mg/kg); 0.243 in [6] (S2227 oral gavage 100 mg/kg); 0.042 in data set [12] (S2227 iv 1.0 mg/kg, Rat (F)); 0.040 in data set [12] (S2227 iv 1.0 mg/kg, Rat (M)). Further, the “AUC0-last ratio M179/S2227” value amounted to 48.9 in [12] (S2227 oral gavage 10 mg/kg, Rat (F)); 155 in [12] (S2227 oral gavage 10 mg/kg, Rat (M)); 86.2 in data set [12] (S2227 oral gavage 30 mg/kg, Rat (F)); 98.6 in data set [12] (S2227 oral gavage 30 mg/kg, Rat (M)); 38.1 in [12] (S2227 oral gavage 100 mg/kg, Rat (F)); 69.9 in data set [12] (S2227 oral gavage 100 mg/kg, Rat (M)). In addition, the Cmax in data set [6] (iv, 1 mg/kg) is 5.2 ± 0.9 ng/mL; in [6] (po, 10 mg/kg), 10.2 ± 4.84 ng/mL; in data set [6] (po, 30 mg/kg), 6.81 ± 2.15 ng/mL; in [6] (po, 100 mg/kg), 129 nM and 23.1 ng/mL; in [12] (female, iv, 1 mg/kg), 14 ± 4.84 ng/mL; in data set [12] (female, po, 10 mg/kg), 407 ± 289 ng/mL. The Cmax in [12] (female, po, 30 mg/kg) is 1540 ± 1050 ng/mL; in data set [12] (female, po, 100 mg/kg), 1770 ± 457 ng/mL; in data set [12] (male, iv, 1 mg/kg), 15.1 ± 3.23 ng/mL; in data set [12] (male, po, 10 mg/kg), 189 ± 94.5 ng/mL; in data set [12] (male, po, 30 mg/kg), 290 ± 115 ng/mL; in [12] (male, po, 100 mg/kg), 5.64 µM and 1010 ng/mL. Moreover, the Tmax was determined as 0.5 h in data set [6] (iv, 1 mg/kg); 4.67 h in data set [6] (po, 10 mg/kg); 1 h in [6] (po, 30 mg/kg); 10 h in data set [6] (po, 100 mg/kg); 0.13 h in [12] (female, iv, 1 mg/kg); 0.44 h in [12] (female, po, 10 mg/kg). Also, the Tmax in data set [12] (female, po, 30 mg/kg) was determined as 0.75 h; in data set [12] (female, po, 100 mg/kg), 0.83 h; in data set [12] (male, iv, 1 mg/kg), 0.11 h; in data set [12] (male, po, 10 mg/kg) it was 0.5 h; in data set [12] (male, po, 30 mg/kg), 0.75 h; in data set [12] (male, po, 100 mg/kg) it was 1.13 h. The half-life in data set [6] (iv, 1 mg/kg) is 1.1 h; in [6] (po, 10 mg/kg) it was 4.77 h; in data set [6] (po, 30 mg/kg) it was 2.27 h; in [6] (po, 100 mg/kg), 4.69 h; in data set [12] (female, iv, 1 mg/kg), 0.82 h; in [12] (female, po, 10 mg/kg), 1.02 h. For the same molecule, the half-life in data set [12] (female, po, 30 mg/kg) is 1.06 h; in data set [12] (female, po, 100 mg/kg) it was 1.84 h; in data set [12] (male, iv, 1 mg/kg) it was 0.28 h; in data set [12] (male, po, 10 mg/kg), 1.12 h; in [12] (male, po, 30 mg/kg), 1.29 h; in data set [12] (male, po, 100 mg/kg), 1.83 h. Further, the AUC0-last/dose in data set [6] (dosed S2227 iv 1.0 mg/kg) is reported as 6.63 ng·h/mL/mg/kg; in [6] (dosed S2227 oral gavage 10 mg/kg), 2.22 ng·h/mL/mg/kg; in [6] (dosed S2227 oral gavage 30 mg/kg), 1.03 ng·h/mL/mg/kg; in data set [6] (dosed S2227 oral gavage 100 mg/kg), 1.71 ng·h/mL/mg/kg; in data set [12] (dosed S2227 iv 1.0 mg/kg, Rat (F)) it was 12.6 ng·h/mL/mg/kg; in data set [12] (dosed S2227 iv 1.0 mg/kg, Rat (M)) it was 8.78 ng·h/mL/mg/kg. Moreover, the AUC0-last/dose in [12] (dosed S2227 oral gavage 10 mg/kg, Rat (F)) worked out at 38.4 ng·h/mL/mg/kg; in data set [12] (dosed S2227 oral gavage 10 mg/kg, Rat (M)) it was 25.4 ng·h/mL/mg/kg; in data set [12] (dosed S2227 oral gavage 30 mg/kg, Rat (F)) it was 83.7 ng·h/mL/mg/kg; in data set [12] (dosed S2227 oral gavage 30 mg/kg, Rat (M)), 20.5 ng·h/mL/mg/kg; in [12] (dosed S2227 oral gavage 100 mg/kg, Rat (F)), 59.8 ng·h/mL/mg/kg; in data set [12] (dosed S2227 oral gavage 100 mg/kg, Rat (M)) it was 35.0 ng·h/mL/mg/kg. Moreover, the “DNA damage (in vivo), liver Comet assay” value in data set [7] is “negative (non-DNA damaging); also recorded: Negative”. Moreover, the “relative EIC peak area (%) compared to S2227 peak area at T = 0 min” value is 37.29% in data set [8], 6.47% in data set [9], 0.91% in [10] and 10.26% in [13]. Besides, the “Chromosome aberration (in vitro)” value in data set [11] (280-2160 μg/mL 4 h -S9, 100-1840 μg/mL 4 h +S9, 25-280 μg/mL 20 h -S9) was “Positive (4 h,⿿S9)”. Further, the “induction of structural aberrations” value in data set [11] (S9-activated test system) is “negative”; in [11] (non-activated test system) it was “positive”. For the same molecule, the “induction of numerical aberrations” value in [11] (non-activated and S9-activated test systems) is on record as “negative”.
`CCN(Cc1cccs1)C(=O)COc1ccc(C)cc1` [S5031, 2-(4-methylphenoxy)-N-ethyl-N-(2-thienylmethyl) acetamide]: in data set [14] (jugular vein (JV)), the “AUC0-8h ratio (acid/amine)” value is given as 23.0 and the “AUC0-8h ratio (amide/acid)” value is 0.013. For the same molecule, in [14] (portal vein (PV)), the “AUC0-8h ratio (acid/amine)” value was 13.3 and the “AUC0-8h ratio (amide/acid)” value is 0.52.
